Consider seven compounds from ChEMBL document CHEMBL3745688, “Discovery of novel hybrids of diaryl-1,2,4-triazoles and caffeic acid as dual inhibitors of cyclooxygenase-2 and 5-lipoxygenase for cancer therapy” (Eur J Med Chem, 2016).

The nature of data set [1]: Antiproliferative activity against mouse B16F10 cells after 72 hrs by MTT assay. The following applies: B16-F10, 72 h. The class given is functional, cell-based. In a few lines: (§1)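 Cells seeded at 5×10^4/well, grown 24 h at 37 °C in 5% CO₂, then exposed to compounds dissolved in DMSO at a range of concentrations for 72 h. MTT (5 mg/mL in PBS) added for 4 h, then OD read at 570 nm. IC50 taken from dose-response curves, mean ± S.D. of three independent experiments.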
(Tetrazolium dyes change colour on reduction, which living cells bring about.)

Data set [2] concerns the target T1, Prostaglandin G/H synthase 2 (Homo sapiens, UniProt P35354).
T1 sequence (P35354 whole entry): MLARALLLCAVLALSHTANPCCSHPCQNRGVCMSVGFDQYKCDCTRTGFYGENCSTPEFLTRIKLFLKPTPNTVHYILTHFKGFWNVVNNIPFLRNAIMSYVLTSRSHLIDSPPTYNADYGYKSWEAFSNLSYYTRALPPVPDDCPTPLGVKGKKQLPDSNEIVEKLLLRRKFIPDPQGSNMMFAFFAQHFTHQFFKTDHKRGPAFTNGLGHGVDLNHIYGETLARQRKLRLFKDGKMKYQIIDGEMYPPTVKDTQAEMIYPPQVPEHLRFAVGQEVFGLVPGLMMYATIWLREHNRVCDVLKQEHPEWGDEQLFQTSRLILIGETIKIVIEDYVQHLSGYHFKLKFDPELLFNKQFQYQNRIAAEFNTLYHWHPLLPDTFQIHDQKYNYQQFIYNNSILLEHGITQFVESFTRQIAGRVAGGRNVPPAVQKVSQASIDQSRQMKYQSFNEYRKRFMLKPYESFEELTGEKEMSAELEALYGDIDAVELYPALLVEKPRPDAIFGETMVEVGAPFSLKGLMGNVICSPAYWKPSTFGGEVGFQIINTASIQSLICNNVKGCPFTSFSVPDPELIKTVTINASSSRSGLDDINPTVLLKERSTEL
In words: Inhibition of COX-2 (unknown origin).

A short description of data set [3]: Antiproliferative activity against human Caco2 cells after 72 hrs by MTT assay. The format is functional, cell-based. Particulars: Caco-2, 72 h. In a few lines: as §1
For data set [4], the system named is A549. The experiment in a line: Antiproliferative activity against human A549 cells after 72 hrs by MTT assay. The class given is functional, cell-based. Particulars: A549, 72 h. In a few lines: as §1
Data set [5] is described as follows: Antiproliferative activity against human PC3 cells after 72 hrs by MTT assay. The format is functional, cell-based. The following applies: PC-3, 72 h. In a few lines: as §1
Data set [6] deals with T2, Prostaglandin G/H synthase 1 (Bos taurus, UniProt O62664).
T2 sequence (O62664 whole entry): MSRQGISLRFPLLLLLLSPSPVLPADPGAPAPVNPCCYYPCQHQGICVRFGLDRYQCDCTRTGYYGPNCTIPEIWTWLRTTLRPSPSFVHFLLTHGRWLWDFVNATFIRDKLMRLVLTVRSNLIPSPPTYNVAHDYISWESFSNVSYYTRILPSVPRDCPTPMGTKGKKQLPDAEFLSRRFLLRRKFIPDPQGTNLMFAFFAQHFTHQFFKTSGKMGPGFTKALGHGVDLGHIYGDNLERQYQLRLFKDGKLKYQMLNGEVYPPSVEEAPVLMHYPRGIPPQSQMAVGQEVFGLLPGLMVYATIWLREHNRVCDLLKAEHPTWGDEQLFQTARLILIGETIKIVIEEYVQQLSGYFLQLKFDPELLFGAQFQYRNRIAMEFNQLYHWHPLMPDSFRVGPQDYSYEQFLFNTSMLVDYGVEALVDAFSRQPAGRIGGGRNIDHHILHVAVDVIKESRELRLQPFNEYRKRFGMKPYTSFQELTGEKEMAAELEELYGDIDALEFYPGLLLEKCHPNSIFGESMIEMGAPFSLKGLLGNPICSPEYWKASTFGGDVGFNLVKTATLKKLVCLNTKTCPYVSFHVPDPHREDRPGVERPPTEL
The experiment in a line: Inhibition of COX1 in calf endotheliocyte assessed as 6keto-PGF1alpha production pretreated for 20 mins followed by addition of 10 uM arachidonic acid as substrate for 20 mins by radioimmuno assay. In a few lines:
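Endothelial cells from neonatal calf thoracic aorta plated at 1.0×10^6 in DMEM with 10% FBS and grown 24 h at 37 °C in 5% CO₂. Compound or DMSO added for 20 min, then arachidonic acid (10 μM) for another 20 min. 6-keto-PGF1α in the medium quantified by radioimmunoassay. IC50 is the mean of four determinations.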

Data set [7] relates to Mus musculus. The experiment in a line: Toxicity in mouse xenografted with B16F10 cells assessed as body weight at 40 mg/kg, iv measured after 25 days (reference value: 28.1 +/- 1.7 g). The class given is organism-based, B16-F10. The following applies: in vivo, 600 h. In a few lines: (§2)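 B16-F10 cells implanted subcutaneously in the right oxter of ICR mice weighing 18-22 g. After 7 days, animals weighed and randomized into groups of 10. Dosed intravenously with vehicle (saline with 1% DMSO/2% poloxamer, 0.4 ml/mouse), 40 mg/kg test agent, or 5-FU 20 mg/kg. Killed on day 25 after implantation. Tumors excised and weighed; inhibition = (1 − treated/vehicle mean tumor weight)×100; body weights recorded at start and end.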

Data set [8] concerns the target T3, Prostaglandin G/H synthase 2 (Rattus norvegicus, UniProt P35355).
T3 sequence (P35355 whole entry): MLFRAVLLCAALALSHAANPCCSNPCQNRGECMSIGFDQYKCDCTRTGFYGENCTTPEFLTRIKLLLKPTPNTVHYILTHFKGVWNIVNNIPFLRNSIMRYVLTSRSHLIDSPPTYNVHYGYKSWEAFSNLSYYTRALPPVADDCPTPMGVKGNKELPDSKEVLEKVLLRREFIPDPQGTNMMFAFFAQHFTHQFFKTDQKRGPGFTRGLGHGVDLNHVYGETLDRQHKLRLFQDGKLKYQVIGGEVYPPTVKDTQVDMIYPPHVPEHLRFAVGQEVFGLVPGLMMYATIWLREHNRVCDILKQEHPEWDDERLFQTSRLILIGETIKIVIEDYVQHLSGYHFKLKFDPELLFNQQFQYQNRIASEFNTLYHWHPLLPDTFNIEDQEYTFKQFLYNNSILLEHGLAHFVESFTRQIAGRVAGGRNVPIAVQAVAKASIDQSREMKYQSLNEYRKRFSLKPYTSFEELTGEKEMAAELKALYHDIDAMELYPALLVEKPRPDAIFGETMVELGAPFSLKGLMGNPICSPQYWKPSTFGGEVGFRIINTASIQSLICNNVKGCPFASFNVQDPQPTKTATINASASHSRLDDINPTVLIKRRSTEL
In words: Inhibition of COX2 in rat abdominal macrophages assessed as PGE2 production pretreated for 30 mins followed by addition of 10 uM arachidonic acid as substrate for 20 mins by EIA.

A short description of data set [9]: Selectivity index, ratio of IC50 for rat COX2 to IC50 for calf COX1. In a few lines: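 Ratio of COX-2 IC50 to COX-1 IC50. COX-2 was measured in rat peritoneal macrophages: 1.0×10^6/well in RPMI 1640 with 5% FCS, grown 24 h, COX-1 inactivated with 1 mM aspirin, COX-2 induced with LPS 1 µg/mL for 6 h, compound added for 30 min, then arachidonic acid 10 µM for 20 min, PGE2 read by EIA. COX-1 was measured in calf aortic endothelial cells by 6-keto-PGF1α radioimmunoassay.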

Data set [10] can be described thus: Antitumor activity against mouse B16F10 cells xenografted in mouse assessed as inhibition of tumor growth at 40 mg/kg, iv after 25 days. The class given is functional. Particulars: B16-F10, iv, 600 h. In a few lines: as §2
Data set [11] concerns the target T4, Polyunsaturated fatty acid 5-lipoxygenase (Rattus norvegicus, UniProt P12527).
T4 sequence (P12527 whole entry): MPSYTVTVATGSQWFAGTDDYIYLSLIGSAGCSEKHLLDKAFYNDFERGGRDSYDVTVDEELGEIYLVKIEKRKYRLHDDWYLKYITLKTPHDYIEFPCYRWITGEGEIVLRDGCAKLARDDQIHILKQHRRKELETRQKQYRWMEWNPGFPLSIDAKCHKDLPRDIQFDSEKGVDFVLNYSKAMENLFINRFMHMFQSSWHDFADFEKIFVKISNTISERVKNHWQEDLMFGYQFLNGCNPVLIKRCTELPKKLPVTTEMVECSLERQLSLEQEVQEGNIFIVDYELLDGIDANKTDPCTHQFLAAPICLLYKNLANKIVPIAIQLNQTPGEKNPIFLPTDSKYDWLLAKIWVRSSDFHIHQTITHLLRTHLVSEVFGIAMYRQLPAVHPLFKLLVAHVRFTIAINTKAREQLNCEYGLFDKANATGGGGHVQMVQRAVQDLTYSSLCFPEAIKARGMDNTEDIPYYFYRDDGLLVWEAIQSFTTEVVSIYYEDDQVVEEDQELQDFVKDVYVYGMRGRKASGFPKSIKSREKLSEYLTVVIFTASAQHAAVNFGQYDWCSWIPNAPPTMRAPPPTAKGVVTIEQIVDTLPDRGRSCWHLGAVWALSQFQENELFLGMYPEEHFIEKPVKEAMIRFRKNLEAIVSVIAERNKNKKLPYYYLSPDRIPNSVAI
In words: Inhibition of 5-LOX in Sprague-Dawley rat leukocytes assessed as A23187 stimulated LTB4 production pretreated for 30 mins followed by addition of A23187 for 30 mins by EIA. The class given is cell-based. In a few lines:
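Rat peritoneal leukocytes collected from Sprague-Dawley rats primed i.p. with 0.2% glycogen (20 mL/kg). Cells in Hanks solution plated at 1.0×10^6/well and held 10 min at 37 °C. Pretreated 30 min with L-cysteine (10 mM), indomethacin (1 mg/L) and compound or DMSO. A23187 added for 30 min. LTB4 in the clarified supernatant measured by EIA; % inhibition from OD; IC50 by Bliss method.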

Data set [12] concerns Mus musculus. The experiment in a line: Toxicity in mouse xenografted with B16F10 cells assessed as body weight at 20 mg/kg, iv measured after 25 days (reference value: 28.1 +/- 1.7 g). The following applies: in vivo, 600 h. The format is organism-based, B16-F10.
Data set [13] in a line: Antitumor activity against mouse B16F10 cells xenografted in mouse assessed as inhibition of tumor growth at 20 mg/kg, iv after 25 days. The class given is functional. Particulars: B16-F10, iv, 600 h.

For `CSc1nc(-c2ccc(S(N)(=O)=O)cc2)n(-c2ccc(Cl)cc2)n1`, the IC50 in [1] was determined as 32.3 µM; in data set [2], 0.37 µM; in [3], 41.2 µM; in data set [4] it was 29.5 µM; in data set [5] it was 37.5 µM.

In the case of `COc1cc(/C=C/C(=O)OCCSc2nc(-c3ccc(S(C)(=O)=O)cc3)n(-c3ccc(C(F)(F)F)cc3)n2)ccc1O`, the IC50 in data set [6] is 20.5 µM; in [1], 8.65 µM; in data set [3], 9.05 µM; in [4], 6.78 µM; in data set [5], 7.46 µM; in [8] it was 0.21 µM. Besides, in data set [11], the IC50 is 0.81 µM. The Activity in [7] is listed as 26.3 g. In addition, the Ratio IC50 in data set [9] is 0.01. Moreover, the inhibition in vivo at 40 mg/kg in data set [10] came out at 58.9%.

Regarding `CS(=O)(=O)c1ccc(-c2nc(SCCCNC(=O)/C=C/c3ccc(O)c(O)c3)nn2-c2ccc(F)cc2)cc1`, the IC50 in data set [6] came to 13.2 µM; in [1], 18.7 µM; in [3], 20.9 µM; in data set [4], 22.1 µM; in data set [5] it was 23.1 µM; in data set [8], 0.12 µM. Moreover, the IC50 in data set [11] was found to be 0.71 µM. Also, the Ratio IC50 in data set [9] turned out to be 0.009.

For `O=c1[nH]cc(F)c(=O)[nH]1` [FLUOROURACIL], in [12], the Activity is 26 g. Further, the inhibition in vivo at 20 mg/kg in data set [13] amounted to 68.2%.

`COc1cc(/C=C/C(=O)OCCSc2nc(-c3ccc(S(C)(=O)=O)cc3)n(-c3ccc(F)cc3)n2)ccc1OC(C)=O`: the IC50 in [1] was 11.2 µM; in data set [3], 10.8 µM; in [4], 9.61 µM; in data set [5], 12.8 µM; in data set [8], 0.24 µM; in data set [11] it was 0.92 µM.

For the compound `CS(=O)(=O)c1ccc(-c2nc(SCCCOC(=O)/C=C/c3ccccc3)nn2-c2ccc(Br)cc2)cc1`, the IC50 in [6] amounted to 45.7 µM; in data set [1], 19.4 µM; in data set [3], 24.6 µM; in [4] it was 22.3 µM; in data set [5] it was 21.9 µM; in data set [8], 0.42 µM. Moreover, in data set [11], the IC50 was 1.3 µM. Further, in [9], the Ratio IC50 worked out at 0.009.

`CS(=O)(=O)c1ccc(-c2nc(SCCCOC(=O)/C=C/c3ccc(O)c(O)c3)nn2-c2ccc(Br)cc2)cc1`: the IC50 worked out at 13.1 µM in [1]; 12.4 µM in data set [3]; 11.2 µM in data set [4]; 12.3 µM in [5]; 0.37 µM in [8]; 0.79 µM in data set [11].

What is called IC50 is the point on the concentration scale where inhibition reaches its midpoint. For orientation: inhibition in vivo means the change of the read-out against control, counted positive when it falls.
